Laboratory results from ChEMBL document CHEMBL1156112, “Discovery of 3-(1H-indol-3-yl)-4-[2-(4-methylpiperazin-1-yl)quinazolin-4-yl]pyrrole-2,5-dione (AEB071), a potent and selective inhibitor of protein kinase C isotypes” (J Med Chem, 2009).

Key:
[1] = target: Protein kinase C alpha type (Homo sapiens, UniProt P17252); test: Inhibition of PKCalpha by SPA
[2] = target: Protein kinase C beta type (Homo sapiens, UniProt P05771); test: Inhibition of PKCbeta1 by SPA
[3] = target: Protein kinase C delta type (Homo sapiens, UniProt Q05655); test: Inhibition of PKCdelta by SPA
[4] = target: T1, Protein kinase C epsilon type (Homo sapiens, UniProt Q02156); test: Inhibition of PKCepsilon by SPA
T1 sequence (Q02156 whole entry): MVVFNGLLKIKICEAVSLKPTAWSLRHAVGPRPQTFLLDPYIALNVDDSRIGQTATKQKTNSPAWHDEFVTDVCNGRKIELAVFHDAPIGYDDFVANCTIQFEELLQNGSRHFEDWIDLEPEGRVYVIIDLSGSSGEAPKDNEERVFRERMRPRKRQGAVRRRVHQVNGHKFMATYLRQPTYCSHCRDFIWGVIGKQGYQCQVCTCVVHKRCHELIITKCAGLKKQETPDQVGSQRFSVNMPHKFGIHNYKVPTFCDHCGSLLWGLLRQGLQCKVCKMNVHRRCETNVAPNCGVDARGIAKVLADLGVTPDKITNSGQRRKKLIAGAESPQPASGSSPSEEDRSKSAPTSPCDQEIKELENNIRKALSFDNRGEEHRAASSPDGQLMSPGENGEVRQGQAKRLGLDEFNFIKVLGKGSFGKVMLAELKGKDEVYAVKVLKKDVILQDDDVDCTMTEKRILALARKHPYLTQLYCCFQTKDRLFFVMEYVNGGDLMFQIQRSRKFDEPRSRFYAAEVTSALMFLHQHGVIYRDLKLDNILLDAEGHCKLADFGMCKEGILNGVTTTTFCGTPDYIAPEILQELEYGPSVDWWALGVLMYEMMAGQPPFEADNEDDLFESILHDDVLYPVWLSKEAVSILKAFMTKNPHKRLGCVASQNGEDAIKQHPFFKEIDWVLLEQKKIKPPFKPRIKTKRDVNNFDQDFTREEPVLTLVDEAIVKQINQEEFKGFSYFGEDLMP

[5] = target: Protein kinase C eta type (Homo sapiens, UniProt P24723); test: Inhibition of PKCeta by SPA
[6] = target: Protein kinase C theta type (Homo sapiens, UniProt Q04759); test: Inhibition of PKCtheta by SPA
[7] = AUC (0 to infinity) in Lewis rat at 5 mg/kg, iv; assay type: ADME, organism-based; parameters: time infinity, dose 5 mg/kg, route intravenous; settings: plasma
Summary of the method: (§1)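 Rats dosed either 5 mg/kg iv in 75% saline (0.9%)-25% PEG400 or 20 mg/kg po in 75% water-25% PEG400. OFA or Lewis rats were used depending on the compound. Values are averages of three animals. AUC is extrapolated to infinity. Oral bioavailability (F) comes from the po and iv exposures.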

[8] = Elimination half life in Lewis rat at 5 mg/kg, iv; assay type: ADME, organism-based; parameters: dose 5 mg/kg, route intravenous; settings: in vivo, read-out: beta t1/2 (converted); summary of the method: as §1
[9] = Clearance in Lewis rat at 5 mg/kg, iv; assay type: ADME, organism-based; parameters: dose 5 mg/kg, route intravenous; settings: in vivo; summary of the method: as §1
[10] = Volume of distribution at steady state in Lewis rat at 5 mg/kg, iv; assay type: ADME, organism-based; parameters: dose 5 mg/kg, route intravenous; settings: in vivo, read-out: Vdss; summary of the method: as §1
[11] = Tmax in Lewis rat at 20 mg/kg, po; assay type: ADME, organism-based; parameters: dose 20 mg/kg, route oral; settings: in vivo; summary of the method: as §1
[12] = Cmax in Lewis rat at 20 mg/kg, po; assay type: ADME, organism-based; parameters: dose 20 mg/kg, route oral; settings: in vivo; summary of the method: as §1
[13] = AUC (0 to infinity) in Lewis rat at 20 mg/kg, po; assay type: ADME, organism-based; parameters: time infinity, dose 20 mg/kg, route oral; settings: plasma; summary of the method: as §1
[14] = Oral bioavailability in Lewis rat at 20 mg/kg, po; assay type: ADME, organism-based; settings: in vivo; summary of the method: as §1
[15] = cells; settings: Homo sapiens, Jurkat

Sequence of Protein kinase C delta type (Q05655 whole entry): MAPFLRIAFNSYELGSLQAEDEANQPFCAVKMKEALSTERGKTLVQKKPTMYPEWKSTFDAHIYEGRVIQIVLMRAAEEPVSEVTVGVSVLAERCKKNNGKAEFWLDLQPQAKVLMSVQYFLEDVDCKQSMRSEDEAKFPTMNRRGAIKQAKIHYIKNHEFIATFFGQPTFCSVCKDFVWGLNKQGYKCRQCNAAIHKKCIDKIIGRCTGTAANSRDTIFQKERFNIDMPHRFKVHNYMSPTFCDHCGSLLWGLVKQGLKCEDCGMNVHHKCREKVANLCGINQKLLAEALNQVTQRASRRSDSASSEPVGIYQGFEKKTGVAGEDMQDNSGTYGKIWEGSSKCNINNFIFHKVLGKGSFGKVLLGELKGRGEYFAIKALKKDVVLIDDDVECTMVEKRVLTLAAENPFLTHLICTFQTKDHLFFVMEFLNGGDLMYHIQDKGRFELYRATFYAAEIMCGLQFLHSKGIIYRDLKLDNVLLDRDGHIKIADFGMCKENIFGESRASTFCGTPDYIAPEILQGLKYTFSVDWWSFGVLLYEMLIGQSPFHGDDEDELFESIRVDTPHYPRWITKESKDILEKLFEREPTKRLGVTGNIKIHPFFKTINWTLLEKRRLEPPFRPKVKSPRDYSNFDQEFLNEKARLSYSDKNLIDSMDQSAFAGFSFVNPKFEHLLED
Sequence of Protein kinase C eta type (P24723 whole entry): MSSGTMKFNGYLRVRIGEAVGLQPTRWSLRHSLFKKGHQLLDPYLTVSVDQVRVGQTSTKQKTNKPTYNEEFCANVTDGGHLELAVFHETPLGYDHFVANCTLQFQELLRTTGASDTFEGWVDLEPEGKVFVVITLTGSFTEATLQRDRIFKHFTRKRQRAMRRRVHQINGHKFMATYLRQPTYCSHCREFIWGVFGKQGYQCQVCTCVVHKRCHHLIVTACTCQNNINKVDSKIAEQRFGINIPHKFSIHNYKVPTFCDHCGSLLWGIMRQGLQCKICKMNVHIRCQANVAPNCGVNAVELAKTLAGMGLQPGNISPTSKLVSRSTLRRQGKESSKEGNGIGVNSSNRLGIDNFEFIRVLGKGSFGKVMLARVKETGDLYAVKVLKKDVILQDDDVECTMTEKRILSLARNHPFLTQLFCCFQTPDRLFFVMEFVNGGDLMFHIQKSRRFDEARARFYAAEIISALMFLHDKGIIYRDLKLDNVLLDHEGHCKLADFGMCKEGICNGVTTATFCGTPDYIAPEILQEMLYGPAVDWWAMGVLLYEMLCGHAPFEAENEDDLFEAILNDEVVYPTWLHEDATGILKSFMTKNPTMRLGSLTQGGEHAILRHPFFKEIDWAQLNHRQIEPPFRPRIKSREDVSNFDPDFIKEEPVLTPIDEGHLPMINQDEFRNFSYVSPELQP
Sequence of Protein kinase C theta type (Q04759 whole entry): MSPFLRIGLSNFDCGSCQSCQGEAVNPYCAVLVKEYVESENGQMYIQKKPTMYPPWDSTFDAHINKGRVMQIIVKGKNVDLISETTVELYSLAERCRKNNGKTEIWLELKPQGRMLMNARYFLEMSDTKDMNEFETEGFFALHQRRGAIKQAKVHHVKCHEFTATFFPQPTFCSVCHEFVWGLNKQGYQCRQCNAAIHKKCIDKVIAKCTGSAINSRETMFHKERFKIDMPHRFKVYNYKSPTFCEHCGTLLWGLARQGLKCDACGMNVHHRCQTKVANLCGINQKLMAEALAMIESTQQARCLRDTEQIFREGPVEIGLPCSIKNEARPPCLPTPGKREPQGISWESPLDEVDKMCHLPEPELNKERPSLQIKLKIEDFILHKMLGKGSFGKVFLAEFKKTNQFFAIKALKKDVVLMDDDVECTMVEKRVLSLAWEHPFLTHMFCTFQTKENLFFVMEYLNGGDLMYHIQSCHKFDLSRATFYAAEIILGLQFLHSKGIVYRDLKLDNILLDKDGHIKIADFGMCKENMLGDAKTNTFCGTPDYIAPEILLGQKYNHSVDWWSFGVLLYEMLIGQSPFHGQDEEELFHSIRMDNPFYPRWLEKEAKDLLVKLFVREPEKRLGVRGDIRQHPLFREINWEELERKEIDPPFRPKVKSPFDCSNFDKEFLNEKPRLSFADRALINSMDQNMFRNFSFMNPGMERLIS
Sequence of Protein kinase C beta type (P05771 whole entry): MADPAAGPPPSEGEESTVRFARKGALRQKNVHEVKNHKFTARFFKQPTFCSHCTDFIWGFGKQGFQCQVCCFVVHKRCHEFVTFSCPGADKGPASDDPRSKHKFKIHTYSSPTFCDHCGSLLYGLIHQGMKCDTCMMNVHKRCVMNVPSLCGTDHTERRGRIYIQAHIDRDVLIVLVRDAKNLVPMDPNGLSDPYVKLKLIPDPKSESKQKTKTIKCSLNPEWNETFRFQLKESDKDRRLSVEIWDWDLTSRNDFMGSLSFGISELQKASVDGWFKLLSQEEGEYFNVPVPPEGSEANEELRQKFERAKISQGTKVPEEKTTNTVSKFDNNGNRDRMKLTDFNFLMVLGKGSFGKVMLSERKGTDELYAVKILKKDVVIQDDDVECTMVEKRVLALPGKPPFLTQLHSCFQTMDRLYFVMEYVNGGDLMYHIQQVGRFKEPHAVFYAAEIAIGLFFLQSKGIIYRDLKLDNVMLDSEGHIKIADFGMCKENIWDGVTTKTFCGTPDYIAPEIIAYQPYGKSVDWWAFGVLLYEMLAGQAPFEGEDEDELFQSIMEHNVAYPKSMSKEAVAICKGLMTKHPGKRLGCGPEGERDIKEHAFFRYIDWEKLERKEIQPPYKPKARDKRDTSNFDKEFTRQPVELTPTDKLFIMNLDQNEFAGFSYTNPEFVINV

IC50 [1] [µM] | IC50 [2] [µM] | IC50 [3] [µM] | IC50 [4] [µM] | IC50 [5] [µM] | IC50 [6] [µM] | AUC(0-inf) [7] [ng·h/mL] | half-life [8] [h] | clearance [9] [mL/min/kg] | Vd [10] [L/kg] | Tmax [11] [h] | Cmax [12] [ng/mL] | AUC(0-inf) [13] [ng·h/mL] | bioavailability [14] [%] | IC50 [15] [µM] | Structure (SMILES)
0.0009 | 0.0018 | 0.0073 | 0.019 | 0.025 | 0.0048 | 4320 | 4.5 | 19.3 | 12 | 2 | 242 | 1990 | 12 | 0.05 | CN1CCN(c2cc(C3=C(c4c[nH]c5ccccc45)C(=O)NC3=O)c3ccccc3c2)CC1
1.5 | 1.27 | 0.794 | 1.82 | 2.54 | 1.38 | – | – | – | – | – | – | – | – | > 3.7 | O=C1NC(=O)C(c2c[nH]c3ccccc23)=C1c1nc(N2CCOCC2)nc2ccccc12
